Test results from ChEMBL document CHEMBL4311973, “Synthesis of cinnamic acid derivatives and leishmanicidal activity against Leishmania braziliensis” (Eur J Med Chem, 2019).
Activity calls are given as the source filed them. The calls are words filed in the database; no cut-off is given here.

Assays:
Leishmania braziliensis [1] = test: Antileishmanial activity against Leishmania braziliensis MHOM/BR/75/M2904 promastigotes assessed as reduction in cell viability at 10 uM incubated for 48 hrs by resazurin staining based assay; format: functional, organism-based
How it was run: (§1)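 Log-phase promastigotes exposed 48 h to compound in RPMI (final DMSO 0.1%); survival read by resazurin relative to DMSO. Screening at 10 µM; IC50 runs at 1–80 µM. Amphotericin B 3.125 µg/mL and 0.1% DMSO as controls; quadruplicate wells, two or three independent experiments; significance by one-way ANOVA with Dunnett post-test.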

Leishmania braziliensis [2] = test: Induction of autophagy in Leishmania braziliensis MHOM/BR/75/M2904 amastigotes infected in […] RAW264.7 cells incubated for 48 hrs by transmission electron microscopy; format: functional, organism-based
How it was run: (§2)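 Infected macrophage cultures treated with compound or DMSO control, then examined by transmission electron microscopy for parasite morphology within parasitophorous vacuoles (lobulation, multimembrane vesicles, chromatin fragments).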

Leishmania braziliensis [3] = test: Antileishmanial activity against Leishmania braziliensis MHOM/BR/75/M2904 amastigotes infected in […] cells assessed as cell viability at 40 uM incubated for 48 hrs by resazurin staining based assay (reference value: 10.71 %); format: functional
Leishmania braziliensis [4] = test: Antileishmanial activity against Leishmania braziliensis MHOM/BR/75/M2904 promastigotes assessed as reduction in cell viability incubated for 48 hrs by resazurin staining based assay; format: functional, organism-based; conditions: MHOM/BR/75/M2904, 48 h; how it was run: as §1
Leishmania braziliensis [5] = test: Antileishmanial activity against Leishmania braziliensis MHOM/BR/75/M2904 amastigotes infected in […] cells assessed as cell viability at 30 uM incubated for 48 hrs by resazurin staining based assay (reference value: 10.71 %); format: functional
Leishmania braziliensis [6] = test: Antileishmanial activity against Leishmania braziliensis MHOM/BR/75/M2904 amastigotes infected in […] cells assessed as cell viability at 10 uM incubated for 48 hrs by resazurin staining based assay (reference value: 10.71 %); format: functional
Leishmania braziliensis [7] = test: Antileishmanial activity against Leishmania braziliensis MHOM/BR/75/M2904 amastigotes infected in […] cells assessed as cell viability at 5 uM incubated for 48 hrs by resazurin staining based assay (reference value: 10.71 %); format: functional
Leishmania braziliensis [8] = test: Cell cycle arrest in Leishmania braziliensis MHOM/BR/75/M2904 amastigotes infected in […] cells assessed as lobulated cell bodies incubated for 48 hrs by transmission electron microscopy; format: functional, organism-based; how it was run: as §2
RAW264.7 [9] = test: Cytotoxicity against […] RAW264.7 cells assessed as reduction in cell viability at 10 uM incubated for 48 hrs by resazurin staining based assay; conditions: raw264.7, 48 h
How it was run: (§3)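 RAW 264.7 macrophages treated 48 h with compound in RPMI (final DMSO 0.1%); survival measured by resazurin viability assay. Screening at 10 µM, IC50 range 1–80 µM. Controls amphotericin B 3.125 µg/mL and 0.1% DMSO; three independent experiments in internal quadruplicate.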

RAW264.7 [10] = test: Cytotoxicity against […] RAW264.7 cells assessed as reduction in cell viability incubated for 48 hrs by resazurin staining based assay; conditions: Mus musculus, RAW264.7, 48 h; how it was run: as §3
Leishmania braziliensis [11] = test: Antileishmanial activity against Leishmania braziliensis MHOM/BR/75/M2904 amastigotes infected in […] cells assessed as cell viability at 2.5 uM incubated for 48 hrs by resazurin staining based assay (reference value: 10.71 %); format: functional
Leishmania braziliensis [12] = test: Antileishmanial activity against Leishmania braziliensis MHOM/BR/75/M2904 amastigotes infected in […] cells assessed as cell viability at 20 uM incubated for 48 hrs by resazurin staining based assay (reference value: 10.71 %); format: functional
Leishmania braziliensis [13] = test: Induction of apoptosis in Leishmania braziliensis MHOM/BR/75/M2904 amastigotes infected in […] RAW264.7 cells incubated for 48 hrs by transmission electron microscopy; format: functional, organism-based; how it was run: as §2
[14] = Selectivity index, ratio of IC50 of cytotoxicity against […] RAW264.7 cells to IC50 of antileishmanial activity against Leishmania braziliensis MHOM/BR/75/M2904 amastigotes infected in […] RAW264.7 cells; format: toxicity, cell-based; conditions: read-out: Ratio IC50
How it was run: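 Selectivity index from IC50 on RAW 264.7 macrophages over IC50 against intracellular amastigotes, both after 48 h by resazurin.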

Leishmania braziliensis [15] = test: Antileishmanial activity against Leishmania braziliensis MHOM/BR/75/M2904 amastigotes infected in […] cells assessed as reduction in cell viability incubated for 48 hrs by resazurin staining based assay; format: functional, organism-based; conditions: MHOM/BR/75/M2904, RAW264.7, 48 h
Leishmania braziliensis [16] = test: Antileishmanial activity against Leishmania braziliensis MHOM/BR/75/M2904 amastigotes infected in […] cells assessed as cell viability at 80 uM incubated for 48 hrs by resazurin staining based assay (reference value: 10.71 %); format: functional
[17] = Solubility of compound in 0.1% DMSO by light microscopy; format: physicochemical
How it was run: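 Compounds taken up in aqueous 5% DMSO, diluted in RPMI to 10 µM (final DMSO 0.1%), and inspected by light microscopy for crystal formation.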

RAW264.7 [18] = test: Cytotoxicity against […] RAW264.7 cells assessed as reduction in cell viability at 3.125 ug/ml incubated for 48 hrs by resazurin staining based assay; conditions: raw264.7, 48 h; how it was run: as §3
Leishmania braziliensis [19] = test: Antileishmanial activity against Leishmania braziliensis MHOM/BR/75/M2904 amastigotes infected in […] cells assessed as cell viability at 1 uM incubated for 48 hrs by resazurin staining based assay (reference value: 10.71 %); format: functional

SMILES | Activity (Leishmania braziliensis [1]) | Activity (Leishmania braziliensis [6]) | Activity (RAW264.7 [9]) | other results
COc1cc(/C=C/C(=O)Oc2ccc3c(c2)C(=O)OC3)cc(OC)c1OC | Active | 64.46 - 80.47% | Non-Toxic | Activity (Leishmania braziliensis [2]): Active; Activity (Leishmania braziliensis [3]): 46.33%; IC50 (Leishmania braziliensis [4]): 7.58 µM; Activity (Leishmania braziliensis [5]): 47.12%; Activity (Leishmania braziliensis [7]): 79.72%; Activity (Leishmania braziliensis [8]): Active; IC50 (RAW264.7 [10]): > 80 µM; Activity (Leishmania braziliensis [11]): 74.54%; Activity (Leishmania braziliensis [12]): 19.71%; Activity (Leishmania braziliensis [13]): Active; selectivity ratio [14]: > 9.67; IC50 (Leishmania braziliensis [15]): 8.27 µM; Activity (Leishmania braziliensis [16]): 35.51%
O=C(/C=C/c1ccccc1)OCc1cn(Cc2ccc(OC(F)(F)F)cc2)nn1 | inactive | 77.39% | Non-Toxic | 
O=C(/C=C/c1ccccc1)OCCCc1cn(Cc2ccc(Br)cc2)nn1 | Active | 45.1% | Non-Toxic | 
COc1ccc(/C=C/C(=O)Oc2ccc3c(c2)C(=O)OC3)cc1 |  |  |  | solubility [17]: Insoluble
C[C@@H]1[C@H](O)[C@@H](C)/C=C/C=C/C=C/C=C/C=C/C=C/C=C/[C@H](O[C@@H]2O[C@H](C)[C@@H](O)[C@H](N)[C@@H]2O)C[C@@H]2O[C@](O)(C[C@@H](O)C[C@@H](O)[C@H](O)CC[C@@H](O)C[C@@H](O)CC(=O)O[C@H]1C)C[C@H](O)[C@H]2C(=O)O [AMPHOTERICIN B] |  | 98.25% |  | Activity (RAW264.7 [18]): Non-Toxic
COc1ccc(Cn2cc(COC(=O)/C=C/c3ccccc3)nn2)cc1 | inactive | 76% | Non-Toxic | 
O=C(/C=C/c1ccccc1)OCc1cn(Cc2c(Cl)cc(Cl)cc2Cl)nn1 | inactive | 70.38% | Non-Toxic | 
O=C(/C=C/c1ccccc1)OCCCc1cn(Cc2ccc(OC(F)(F)F)cc2)nn1 | Active | 65.84% | Non-Toxic | 
O=C(/C=C/c1ccc([N+](=O)[O-])cc1)Oc1ccc2c(c1)C(=O)OC2 |  | 59.54% | Non-Toxic | 
O=C(/C=C/c1ccccc1)OCCCc1cn(Cc2ccccc2Br)nn1 |  | 57.32% | Non-Toxic | 
COc1ccc(Cn2cc(CCCOC(=O)/C=C/c3ccccc3)nn2)cc1 |  | 60.48% | Non-Toxic | 
O=C(/C=C/c1ccccc1)OCCCc1cn(Cc2ccc([N+](=O)[O-])cc2)nn1 | Active | 20.58% | Non-Toxic | 
O=C(/C=C/c1ccccc1)OCc1cn(Cc2ccc(I)cc2)nn1 |  |  |  | solubility [17]: Insoluble
O=C(/C=C/c1ccccc1)OCCCc1cn(Cc2ccccc2)nn1 | Active | 39.73% | Non-Toxic | 
O=C(/C=C/c1ccccc1)OCCCc1cn(Cc2ccc(I)cc2)nn1 | Active | 52.07% | Non-Toxic | 
O=C(/C=C/c1ccccc1)OCCCc1cn(Cc2cc(Cl)ccc2Cl)nn1 | Active | 45.74% | Non-Toxic | 
O=C(/C=C/c1ccccc1)OCc1cn(Cc2cc(Cl)ccc2Cl)nn1 | inactive | 78.98% | Non-Toxic | 

SMILES | Activity (Leishmania braziliensis [1]) | Activity (Leishmania braziliensis [6]) | Activity (RAW264.7 [9]) | other results
O=C(/C=C/c1ccccc1)OCCCc1cn(Cc2ccc(C(F)(F)F)cc2)nn1 | Active | 69.24% | Non-Toxic | 
O=C(/C=C/c1ccccc1)OCc1cn(Cc2ccc(Cl)cc2)nn1 |  |  |  | solubility [17]: Insoluble
O=C(/C=C/c1ccccc1)OCCCc1cn(Cc2ccc(Cl)cc2)nn1 | Active | 49.01% | Non-Toxic | 
O=C(/C=C/c1ccccc1)OCc1cn(Cc2ccccc2)nn1 | inactive | 19.91% | Non-Toxic | 
O=C(/C=C/c1ccccc1)OCc1cn(Cc2ccc(F)c(F)c2)nn1 | inactive | 68.6 - 86.32% | Non-Toxic | Activity (Leishmania braziliensis [3]): 72.41%; IC50 (Leishmania braziliensis [4]): 3.05 µM; Activity (Leishmania braziliensis [5]): 95.13%; Activity (Leishmania braziliensis [7]): 98.18%; Activity (Leishmania braziliensis [19]): 85.4%; IC50 (RAW264.7 [10]): > 80 µM; Activity (Leishmania braziliensis [11]): 83.08%; Activity (Leishmania braziliensis [12]): 79.77%
O=C(/C=C/c1ccc(F)cc1)Oc1ccc2c(c1)C(=O)OC2 | Active | 43.87% | Non-Toxic | 
O=C(/C=C/c1ccccc1)OCCCc1cn(Cc2ccc(F)c(F)c2)nn1 |  | 47.85% | Non-Toxic | 
O=C(/C=C/c1ccccc1)OCc1cn(Cc2ccc(C(F)(F)F)cc2)nn1 |  |  |  | solubility [17]: Insoluble
O=C(/C=C/c1ccccc1)OCc1cn(Cc2ccccc2Br)nn1 | inactive | 80.12% | Non-Toxic | 
O=C(/C=C/c1ccccc1)OCc1cn(Cc2ccc([N+](=O)[O-])cc2)nn1 |  |  |  | solubility [17]: Insoluble
O=C(/C=C/c1ccc(Br)cc1)Oc1ccc2c(c1)C(=O)OC2 | Active | 50.14% | Non-Toxic | 
O=C(/C=C/c1ccc(Cl)cc1)Oc1ccc2c(c1)C(=O)OC2 |  |  |  | solubility [17]: Insoluble
O=C(/C=C/c1ccccc1)OCCCc1cn(Cc2ccccc2F)nn1 |  | 19.67% | Non-Toxic | 
O=C(/C=C/c1ccccc1)OCCCc1cn(Cc2ccc(F)cc2)nn1 |  | 67.84% | Non-Toxic | 
O=C(/C=C/c1ccccc1)OCc1cn(Cc2ccc(Br)cc2)nn1 |  |  |  | solubility [17]: Insoluble
O=C(/C=C/c1ccccc1)OCc1cn(Cc2ccc(F)cc2)nn1 | inactive | 59.1% | Non-Toxic | 
